# Compound activity (PubChem)
# NR2E3 ag-1 = NR2E3 (human) agonism. GST-NR2E3/biotin-RetCOR TR-FRET, 1536-well. inhibition of corepressor binding, % at 4.78 µM. Q9Y5X4. 0.12% of 320,000 active;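 active = percent inhibition above the cutoff of mean plus 3 SD of all tested compounds, set per screening campaign, cut at about 20% in these data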;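 note: 0% = DMSO wells and 100% = biotin wells as full block of FRET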
# Target sequence (Q9Y5X4 whole entry, looked up): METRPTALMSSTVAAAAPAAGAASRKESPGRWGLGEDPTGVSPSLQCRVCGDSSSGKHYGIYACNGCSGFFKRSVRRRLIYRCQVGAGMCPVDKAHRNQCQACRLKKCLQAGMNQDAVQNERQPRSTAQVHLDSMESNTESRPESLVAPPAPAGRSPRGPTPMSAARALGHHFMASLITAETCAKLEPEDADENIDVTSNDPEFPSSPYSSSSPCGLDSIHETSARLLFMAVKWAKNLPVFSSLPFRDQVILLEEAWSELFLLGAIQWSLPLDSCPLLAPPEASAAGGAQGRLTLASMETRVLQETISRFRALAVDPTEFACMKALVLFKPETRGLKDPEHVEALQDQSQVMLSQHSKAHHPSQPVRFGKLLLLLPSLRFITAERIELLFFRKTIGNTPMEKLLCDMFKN
#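 Test system – NR2E3–RetCOR corepressor complex · Quantity – NR2E3 fusion 1.35 nM · Buffer or medium – Tris pH 7.5 · Incubation – Compound–protein incubation for 5 h at 4 °C · Technique – TR-FRET, Eu(K)-anti-GST donor, streptavidin-D2 acceptor, ex 340, em 617/671 nm · Evaluation – percent inhibition of 671/617 nm emission ratio versus biotin and DMSO controls · Plate – 1536-well format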
# MsrA inhibitor = inhibitors of bovine MsrA; inhibition, % at 15.5 µM; purified bovine MsrA, absorbance read-out; 0.75% of 360,000 active;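 note: 0% = vehicle wells with enzyme and 100% = reference inhibitor wells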
# NadD block = NadD (S. aureus) enzyme inhibition | AID 602399 | inhibition, % at 20 µM | 0.78% of 360,000 active | purified NadD enzyme, colorimetric absorbance read-out; in the data active = inhibition above about 26%
# NR2E3 ag-2 = human photoreceptor-specific nuclear receptor agonism. Q9Y5X4. CHO-S Gal4-NCOR/VP16-NR2E3 two-hybrid, luciferase. inhibition of corepressor binding, % at 3.98 µM. 0.35% of 360,000 active;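 active = inhibition above the mean of all tested compounds plus 3 SD, cut at about 70% in these data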;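 note: 0% = DMSO with NR2E3 transfected cells and 100% = cells lacking NR2E3 construct; higher means lower luciferase signal from less NR2E3 corepressor binding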
# GalR3 antag = human GalR3 antagonism. O60755. HEK293 GalR3-CNG cAMP membrane potential fluorescence; galR3 body fused to GalR1 C-terminus. inhibition, % at 3 µM. 0.44% of 360,000 active;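 active = inhibition above the screen-wide average plus 3 SD, cut at about 13% in these data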;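 note: forskolin and galanin both at EC90 stimulate the cells; cAMP rise reported by CNG channel membrane potential dye signal; 0% = forskolin plus galanin with DMSO and 100% = forskolin alone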
# MsrA act = activators of bovine methionine sulfoxide reductase A; 0.3% of 360,000 active; purified bovine MsrA, absorbance read-out; activation, % at 10.6 µM; AID 602163; in the data active = activation above about 7.5%;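 note: 0% = vehicle and 100% = reference activator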
# MsrA inh confirm = bovine MsrA inhibition, confirmed; shares compounds with MsrA inhibitor; purified bovine MsrA, absorbance read-out; inhibition, % at 15.5 µM; 41% of 2,300 active;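 note: coupled to thioredoxin reductase with NADPH and selenocystamine and DMSO as substrate; 0% = vehicle only and 100% = full effect of reference inhibitor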
# The depositor's hits bear a star; . = no result given. Only some compounds are listed: those with a hit (about 2.5% of all), similar ones and a draw of the others. Cut-off read from the data, not from the text of the source, unless noted: active = inhibition above about 4.5%; inactive = the rest.
SMILES,NR2E3 ag-1,MsrA inhibitor,NadD block,NR2E3 ag-2,GalR3 antag,MsrA act,MsrA inh confirm
Cc1ccc(/C=C/C(=O)OCC(=O)NC(C)c2ccccc2)o1 (stereo not given),-1,6.5*,3,10,-3,-3,3
CC(Nc1nc2ccccc2n2cnnc12)c1ccccc1 (stereo not given),-4,12*,2,13,1,-9,7.2*
C=CCn1c(SCC(=O)Nc2ccc(NC(=O)c3ccco3)c(OC)c2)nnc1-c1ccncc1,-2,1,8,-22,-6,-11,.
CN(C)c1ccc(/C=N/NC(=O)c2ccco2)cc1,-11,4.7*,3,-97,-1,-3,5.1*
CCOC(=O)Cn1c(=O)c(C#N)cn(C(C)C)c1=O,4,-2,-4,-20,-4,-4,.
O=C(COC(=O)c1cccnc1Cl)c1ccc(Cl)cc1Cl,1,-1,-3,-5,-6,-3,.
CCN(CC)C(=O)COc1cc(C)c(Cl)c(C)c1,-1,37*,8,6,-2,-1,1
CCOC(=O)c1sc(=S)n(-c2ccccc2Cl)c1SC,-3,1,-3,6,-5,-7,.
O=C(CSc1cccc[n+]1[O-])N1CCCCCC1,-1,-1,5,-7,1,-5,.
O=c1oc2ccccc2c(NCc2ccccc2F)c1[N+](=O)[O-],-3,8.8*,1,-1,-3,-8,7.2*
N#C/C(=C\c1cccc([N+](=O)[O-])c1)C(=O)NCc1cccnc1,-3,1,14,-20,-9,-4,.
Cc1ccc2nc(SCC(=O)Nc3ccc(F)cc3)nc(=O)n2c1,-2,3,-3,-8,1,-5,.
COc1ccc(NC(=O)CSc2nc3sc(C)cc3c(=O)n2C)cc1,3,0,0,-10,-8,-4,.
COc1ccc(-c2cc(C(=O)N3CCC3)c3ccccc3n2)cc1OC,-2,5.4*,0,1,7,-4,3
Cc1ccc(C(C(=O)NC2CCCCC2)N2CCCC2)cc1 (stereo not given),-3,-1,-4,-11,-2,-8,.
C=CCN(CC=C)C(=S)NC(=O)/C=C/c1ccc(OC)cc1,0,4.8*,-3,-14,-5,-9,2
Cc1cc(C(=O)N/N=C/C=C/c2cccc([N+](=O)[O-])c2)n[nH]1,-3,5.9*,-2,11,-6,-3,4
FC(F)(F)c1ccc(CN2C[C@@H]3C(c4ccccc4)C4(c5cccnc5)CC3(C4)[C@H]2c2ccccc2)cc1 (stereo not given in full),-4,-1,25,14,-1,2,.
CC(=O)c1ccc(COC(=O)c2cc3ccccc3oc2=O)cc1,2,8.3*,-2,-17,-3,-6,4
CC1CC(C(F)(F)F)n2ncc(C(=O)O)c2N1 (stereo not given),2,0,2,-21,-2,-2,.
CCOc1ccccc1-n1c(=S)sc2c(=O)n(-c3ccc(F)cc3)c(SCC(=O)O)nc21,-2,5.6*,0,-12,-7,-3,2
Oc1ccc(C(=Nc2ccccc2)c2ccccc2)c(O)c1,.,5.3*,-5,0,-5,-5,1
COC(=O)CCC(=O)Nc1cccc2ccccc12,-2,-1,2,-18,3,-2,.
Cc1cc(C)cc(NC(=O)CSc2nnc(-c3ccncc3)o2)c1,1,0,-2,-4,-3,-1,.
O=S(=O)(Nc1cc(Cl)ccc1-n1cncn1)c1ccccc1Cl,1,2,21,-15,-9,-7,.
COc1cc(/C=N/NC(=O)c2ccncc2)ccc1OCCN1CCCCC1,-1,5.4*,-4,-9,1,3,2
COc1cccc(C(=O)Nc2ccc3c(c2)OCO3)c1OC,0,0,-11,-122,-9,2,.
C/C(=N\NC(=O)c1ccc(F)cc1)c1ccccn1,-1,-1,-6,-61,-11,0,.
O=C(O)COc1ccc(/C=N/NC(=O)/C(=C/C=C/c2ccccc2)NC(=O)c2ccccc2)cc1,-1,8.4*,13,4,-5,-11,7.9*
CNc1ncnc(Sc2nc(N)nc3nc[nH]c23)c1[N+](=O)[O-],.,5.3*,2,23,-4,-10,5.5*
